Columns and labels:
DU-145 = experiment: Antiproliferative activity against AR-negative human DU-145 cells assessed as reduction in cell viability measured after 72 hrs by MTS assay; details: DU-145, 72 h
[1] = molecular target: T1, Bromodomain-containing protein 3 (Homo sapiens, UniProt Q15059); experiment: Inhibition of BRD3-BD2 (unknown origin) by fluorescence polarization assay
How it was run: (§1)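 FP competition assay using the fluorescein-labeled PCC conjugate (4 nM) as tracer. Recombinant His-tagged BRD bromodomain (20–400 nM) in 50 mM HEPES pH 7.4, 150 mM NaCl, 0.5 mM TCEP, 0.05% Tween-20. DMSO-matched serial dilutions were added and the plate incubated. Read at ex 485/em 535 nm, with G-factor zeroed on tracer alone. Triplicate data were curve-fitted, error SEM.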

[2] = molecular target: T1, Bromodomain-containing protein 3; experiment: Inhibition of BRD3-BD1 (unknown origin) by fluorescence polarization assay
How it was run: as §1

[3] = molecular target: T2, Bromodomain-containing protein 4 (Homo sapiens, UniProt O60885); experiment: Inhibition of BRD4-BD2 (unknown origin) by fluorescence polarization assay
How it was run: as §1

[4] = Antiproliferative activity against human Androgen-resistant 22Rv1 cells assessed as reduction in cell viability measured after 72 hrs by MTS assay; type: functional, cell-based; details: 22Rv1, 72 h
How it was run: (§2)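 MTS viability assay run in triplicate wells. Serial dilutions in DMSO were given, with DMSO as negative control and doxorubicin as positive control, and incubated 72 h. MTS reagent was added for 2 h and absorbance read at 490 nm. % cytotoxicity = (A_medium − A_treatment)/A_medium × 100. EC50 ± SD was taken from dose-response curves of at least three independent experiments.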

[5] = Cytotoxicity against HFF cells assessed as reduction in cell viability measured after 72 hrs by MTS assay; type: toxicity, cell-based; details: human
How it was run: as §2

[6] = molecular target: T2, Bromodomain-containing protein 4; experiment: Inhibition of BRD4-BD1 (unknown origin) by fluorescence polarization assay
How it was run: as §1

PC-3 = experiment: Antiproliferative activity against androgen-insensitive human PC-3 cells assessed as reduction in cell viability measured after 72 hrs by MTS assay; type: functional, cell-based; details: PC-3, 72 h
How it was run: as §2

LNCaP = experiment: Antiproliferative activity against androgen-sensitive human LNCaP cells assessed as reduction in cell viability measured after 72 hrs by MTS assay; type: functional, cell-based
How it was run: as §2

VCaP = experiment: Antiproliferative activity against AR-positive human VCaP cells assessed as reduction in cell viability measured after 72 hrs by MTS assay; type: functional, cell-based
How it was run: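 VCaP cells in 96-well plates, compound serially diluted in DMSO and run in triplicate wells for 72 h. MTS reagent added for 2 h, absorbance read at 490 nm. % cytotoxicity = (A_medium − A_treatment)/A_medium × 100. EC50 and SD taken from dose-response curves, at least three independent experiments.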

[7] = Cytotoxicity against human WI-38 cells assessed as reduction in cell viability measured after 72 hrs by MTS assay; type: toxicity, cell-based
How it was run: as §2

T1 sequence (Q15059 whole entry): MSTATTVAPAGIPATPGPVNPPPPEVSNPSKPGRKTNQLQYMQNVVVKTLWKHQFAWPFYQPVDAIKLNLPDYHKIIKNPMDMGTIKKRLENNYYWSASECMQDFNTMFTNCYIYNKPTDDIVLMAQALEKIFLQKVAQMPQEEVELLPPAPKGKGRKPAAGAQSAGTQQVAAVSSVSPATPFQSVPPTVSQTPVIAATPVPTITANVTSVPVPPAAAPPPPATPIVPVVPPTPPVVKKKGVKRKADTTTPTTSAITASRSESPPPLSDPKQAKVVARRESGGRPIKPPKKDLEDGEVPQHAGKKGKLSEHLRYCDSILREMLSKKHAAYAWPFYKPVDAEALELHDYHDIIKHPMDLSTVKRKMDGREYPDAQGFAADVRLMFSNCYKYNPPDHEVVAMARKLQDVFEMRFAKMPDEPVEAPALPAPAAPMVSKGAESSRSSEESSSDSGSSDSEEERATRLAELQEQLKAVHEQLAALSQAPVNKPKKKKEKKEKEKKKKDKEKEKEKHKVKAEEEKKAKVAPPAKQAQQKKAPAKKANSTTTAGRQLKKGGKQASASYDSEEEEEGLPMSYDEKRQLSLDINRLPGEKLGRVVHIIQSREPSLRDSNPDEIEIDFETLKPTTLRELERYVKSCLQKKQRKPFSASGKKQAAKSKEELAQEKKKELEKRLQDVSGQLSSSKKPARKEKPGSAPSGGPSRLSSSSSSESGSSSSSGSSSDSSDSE

| SMILES | EC50 (DU-145) | IC50 [1] | IC50 [2] | IC50 [3] | EC50 [4] | EC50 at 72 h [5] | IC50 [6] | EC50 (PC-3) | EC50 (LNCaP) | EC50 (VCaP) | EC50 at 72 h [7] |
| --- | --- | --- | --- | --- | --- | --- | --- | --- | --- | --- | --- |
| CC(=O)OC[C@]12CC[C@H]3[C@@H](C[C@H]4O[C@]45CCCC(=O)[C@]35C)[C@]1(O)CC[C@@]2(O)[C@@](C)(O)[C@H]1C[C@@H](C)[C@@H](C)C(=O)O1 | > 2000 nM | > 20000 nM | > 20000 nM | 1830 nM | > 2000 nM | > 2000 nM | 3870 nM | > 2000 nM | > 2000 nM | – | – |
| CC1=C(CO)C(=O)O[C@@H]([C@@H](C)[C@H]2CC[C@H]3[C@@H]4C[C@H]5O[C@]56[C@@H](O)C=CC(=O)[C@]6(C)[C@H]4CC[C@]23C)C1 [WITHAFERIN A] | – | > 20000 nM | > 20000 nM | > 20000 nM | – | > 6800 nM | > 20000 nM | 410 nM | 870 nM | – | – |
| CC(=O)OC[C@]12CC[C@H]3[C@@H](C[C@H]4O[C@]45CC=CC(=O)[C@]35C)[C@]1(O)CC[C@@]2(O)[C@@](C)(O)[C@H]1C[C@]2(C)O[C@]2(C)C(=O)O1 | 1470 nM | 755 nM | 2360 nM | 5630 nM | 177 nM | > 2000 nM | 1930 nM | 425 nM | 412 nM | – | – |
| CC(=O)OC[C@]12CC[C@H]3[C@@H](C[C@H]4O[C@]45CC=CC(=O)[C@]35C)[C@]1(O)CC[C@@]2(O)[C@@](C)(O)[C@H]1C[C@@H](C)[C@@H](C)C(=O)O1 | > 2000 nM | > 20000 nM | > 20000 nM | > 20000 nM | 1490 nM | > 2000 nM | > 20000 nM | 844 nM | 1060 nM | – | – |
| COc1cccc2c1C(=O)c1c(O)c3c(c(O)c1C2=O)C[C@@](O)(C(=O)CO)C[C@@H]3O[C@H]1C[C@H](N)[C@H](O)[C@H](C)O1 [DOXORUBICIN] | 40 nM | – | – | – | 20 nM | 150 nM | – | 340 nM | 110 nM | 670 nM | 800 nM |
| CC(=O)OC[C@]12CC[C@H]3[C@@H](C[C@H]4O[C@]45CC=CC(=O)[C@]35C)[C@]1(O)CC[C@@]2(O)[C@@](C)(O)[C@H]1C[C@H](C)[C@H](C)C(=O)O1 | > 2000 nM | > 20000 nM | > 20000 nM | > 20000 nM | 1130 nM | > 2000 nM | > 20000 nM | 899 nM | 1050 nM | – | – |
| CC(=O)OC[C@]12CC[C@H]3[C@@H](CC=C4C=CCC(=O)[C@@]43C)[C@]1(O)CC[C@@]2(O)[C@@](C)(O)[C@H]1CC(C)=C(C)C(=O)O1 | – | 131 nM | 262 nM | 294 nM | – | > 3000 nM | 909 nM | 3100 nM | 1100 nM | – | – |
| CC(=O)OC[C@]12CC[C@H]3[C@@H](C[C@@H]4O[C@@]45CC=CC(=O)[C@]35C)[C@]1(O)CC[C@@]2(O)[C@@](C)(O)[C@H]1CC(C)=C(C)C(=O)O1 | – | 4260 nM | 89.7 nM | 10800 nM | – | > 12000 nM | 31.2 nM | 1200 nM | 320 nM | – | – |
| C[C@H]1C[C@H]([C@](C)(O)[C@]2(O)CC[C@@]3(O)[C@@H]4C[C@H]5O[C@]56CC=CC(=O)[C@]6(C)[C@H]4CC[C@]23C)OC(=O)[C@@H]1C | – | – | – | – | 210 nM | > 2000 nM | – | – | 290 nM | – | – |

Source: ChEMBL document CHEMBL5316292 (J Med Chem, 2023)
